# In PubChem BioAssay AID488937 (Broad Institute, 2010):
# Results filed as inconclusive are left out. Unmarked numbers belong to inactive results.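 Rule for the calls: active = compounds whose fitted half-maximal growth inhibition dose is no more than ten times the top tested dose; inconclusive = flat curve inhibiting 30 to 70%, or poor curve fit; inactive = flat within 30%, weaker potency, or rising signal.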
# Test: Candida albicans growth inhibition, agent alone, dose response, counter-screen for reversing antifungal drug resistance, CaCi-2 strain, dry powder, set 3 (AID 488937)
# Settings: C. albicans CaCi-2 growth, Alamar Blue fluorescence, 48 h; series mostly up to 26 µM; activity change, negative = inhibition: at the top concentration
# In short: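 Test system – C. albicans CaCi-2 without fluconazole · Input – inoculum A600 0.00015 · Measured by – Alamar Blue fluorescence in RFU[…] · Times – 48 h static culture at 37 °C, Alamar Blue 2 h, room temperature · Control set – geldanamycin as positive (growth inhibition) control · Buffer or medium – RPMI medium without fluconazole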
row,Compound,"activity change, negative = inhibition"
1,Cc1ccc(C(=O)N2CCN(c3ccccn3)CC2)cc1,-9.55%
2,O=C(c1ccc(Cl)cc1)N1CCN(c2nccs2)CC1,-6.15%
3,Cc1ccnc(N2CCN(C(=O)c3ccc(Cl)cc3)CC2)c1,-5.16%
4,O=C(c1ccc(Cl)cc1)N1CCN(c2nc3ccccc3s2)CC1,-1.53%
5,O=C(c1ccccc1Cl)N1CCN(c2ccccn2)CC1,-25.8%
6,O=C(c1ccc(F)cc1)N1CCN(c2ccccn2)CC1,-4.39%
7,O=C(c1ccc(Cl)cc1)N1CCN(c2nc3ccccc3o2)CC1,-31.6%
8,Cc1ccc(N2CCN(C(=O)c3ccc(Cl)cc3)CC2)nn1,-7.26%
9,Cn1ccnc1N1CCN(C(=O)c2ccc(Cl)cc2)CC1,-14%
10,CCCCC(=O)N1CCN(c2ccccn2)CC1,-20.4%
11,Cc1cccc(N2CCN(C(=O)c3ccc(Cl)cc3)CC2)n1,-16.8%
12,COc1ccc(C(=O)N2CCN(c3ccccn3)CC2)cc1,-9.02%
13,COc1cccnc1N1CCN(C(=O)c2ccc(Cl)cc2)CC1,-3.13%
14,O=C(c1ccccc1)N1CCN(c2ccccn2)CC1,-14%
15,Cc1ccc(N2CCN(C(=O)c3ccc(Cl)cc3)CC2)nc1,-27.7%
16,COCCC(=O)N1CCN(c2ccccn2)CC1,-10.3%
17,O=C(c1ccc(Cl)cc1)N1CCN(c2ncccn2)CC1,2.79%
18,N#Cc1ccc(C(=O)N2CCN(c3ccccn3)CC2)cc1,-6.52%
19,N#Cc1cccnc1N1CCN(C(=O)c2ccc(Cl)cc2)CC1,-4.97%
20,O=C(c1ccc(Cl)cc1)N1CCN(c2ccc(C(F)(F)F)cn2)CC1,-1.49%
21,O=C(c1ccc(Cl)cc1)N1CCN(c2cccc(C(F)(F)F)n2)CC1,-5.42%
22,O=C(c1ccc(Cl)cc1)N1CCN(c2cnccn2)CC1,-13.9%
23,CC(C)C(=O)N1CCN(c2ccccn2)CC1,-24.5%
